Measurements as given in ChEMBL document CHEMBL1122341, “Prostaglandin isosteres. 2. Chain-modified thiazolidinone prostaglandin analogues as renal vasodilators” (1983).

Experiments:
[1] = test system: Canis familiaris; experiment: Effect on lower arterial blood pressure in conscious dogs dosed at 5 mg/kg, observed at 2-3 h; type: functional, Canis lupus familiaris
Outline: (§1)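 Conscious dogs; aortic catheter for blood pressure and heart rate, with renal and lower aortic blood flow monitored. After a 30-min control period the compound was given orally and the variables were followed for a further 5 h, recorded every 2 min. Readings were averaged over the control period and each hourly postdose period; means ± SE.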

[2] = test system: Canis familiaris; experiment: Percent change in renal resistance in anesthetized dogs after infusion of compound at 10 nM/kg/min; type: functional, Canis lupus familiaris
Outline: (§2)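 Vinbarbital-anesthetized dogs with an electromagnetic flow probe on the left renal artery and an aortic catheter for pressure. Saline was infused intrarenally for 30 min as pretreatment. Percent change was calculated from the maximum decrease in renal resistance versus pretreatment.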

[3] = test system: Canis familiaris; experiment: Effect on renal plasma flow in conscious dogs dosed at 0.05 mg/kg (pretreatment); type: functional, Canis lupus familiaris
Outline: (§3)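 Trained conscious female mongrel dogs, postabsorptive, given 500 mL tap water orally 1-1.5 h beforehand. Effective renal plasma flow was taken as renal p-aminohippurate clearance: priming 8 mg/kg iv, then 0.3 (mg/kg)/min in isotonic NaCl. Two 30-min control clearance periods, a single iv dose (Na salt, aqueous), then four 30-min periods. Plasma sampled at midpoints; means ± SEM.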

[4] = test system: Canis familiaris; experiment: Percent change in renal plasma flow in conscious dogs dosed at 0.05 mg/kg; type: functional, Canis lupus familiaris; outline: as §3
[5] = test system: Canis familiaris; experiment: Percent change in renal plasma flow in conscious dogs dosed at 0.1 mg/kg; type: functional, Canis lupus familiaris; outline: as §3
[6] = test system: Canis familiaris; experiment: Effect on lower aortic blood flow in conscious dogs dosed at 5 mg/kg, observed at 4-5 h; type: functional, Canis lupus familiaris, Aorta; outline: as §1
[7] = test system: Canis familiaris; experiment: Effect on renal plasma flow in conscious dogs dosed at 0.2 mg/kg (pretreatment); type: functional, Canis lupus familiaris; outline: as §3
[8] = test system: Canis familiaris; experiment: Effect on renal plasma flow in conscious dogs dosed at 0.2 mg/kg (post-treatment); type: functional, Canis lupus familiaris; outline: as §3
[9] = test system: Canis familiaris; experiment: Effect on renal blood flow in conscious dogs dosed at 5 mg/kg, observed at 1-2 h; type: functional, Canis lupus familiaris, Kidney; outline: as §1
[10] = test system: Canis familiaris; experiment: Effect on renal plasma flow in conscious dogs dosed at 0.1 mg/kg (post-treatment); type: functional, Canis lupus familiaris; outline: as §3
[11] = test system: Canis familiaris; experiment: Effect on lower arterial blood pressure in conscious dogs dosed at 5 mg/kg, observed at 1-2 h; type: functional, Canis lupus familiaris; outline: as §1
[12] = test system: Canis familiaris; experiment: Percent change in renal resistance in anesthetized dogs after infusion of compound at 25 nM/kg/min; type: functional, Canis lupus familiaris
[13] = test system: Canis familiaris; experiment: Effect on lower arterial blood pressure in conscious dogs dosed at 5 mg/kg, observed at 4-5 h; type: functional, Canis lupus familiaris; outline: as §1
[14] = test system: Canis familiaris; experiment: Effect on heart rate in conscious dogs dosed at 5 mg/kg, observed at 4-5 h; type: functional, Canis lupus familiaris; outline: as §1
[15] = test system: Canis familiaris; experiment: Effect on lower arterial blood pressure in conscious dogs dosed at 5 mg/kg, observed at 3-4 h; type: functional, Canis lupus familiaris; outline: as §1
[16] = test system: Canis familiaris; experiment: Effect on lower aortic blood flow in conscious dogs dosed at 5 mg/kg, observed at 0-1 h; type: functional, Canis lupus familiaris, Aorta; outline: as §1
[17] = test system: Canis familiaris; experiment: Percent change in renal plasma flow in conscious dogs dosed at 0.2 mg/kg; type: functional, Canis lupus familiaris; outline: as §3
[18] = test system: Canis familiaris; experiment: Effect on heart rate in conscious dogs dosed at 5 mg/kg, observed at 3-4 h; type: functional, Canis lupus familiaris; outline: as §1
[19] = test system: Canis familiaris; experiment: Effect on heart rate in conscious dogs dosed at 5 mg/kg, observed at 1-2 h; type: functional, Canis lupus familiaris; outline: as §1
[20] = test system: Canis familiaris; experiment: Effect on lower aortic blood flow in conscious dogs dosed at 5 mg/kg, observed at 1-2 h; type: functional, Canis lupus familiaris, Aorta; outline: as §1
[21] = test system: Canis familiaris; experiment: Effect on renal plasma flow in conscious dogs dosed at 0.1 mg/kg (pretreatment); type: functional, Canis lupus familiaris; outline: as §3
[22] = test system: Canis familiaris; experiment: Percent change in renal resistance in anesthetized dogs after infusion of compound at 50 nM/kg/min; type: functional, Canis lupus familiaris
[23] = test system: Canis familiaris; experiment: Effect on renal blood flow in conscious dogs dosed at 5 mg/kg, observed at 2-3 h; type: functional, Canis lupus familiaris, Kidney; outline: as §1
[24] = test system: Canis familiaris; experiment: Effect on renal plasma flow in conscious dogs dosed at 0.05 mg/kg (post-treatment); type: functional, Canis lupus familiaris; outline: as §3
[25] = test system: Canis familiaris; experiment: Effect on lower aortic blood flow in conscious dogs dosed at 5 mg/kg, observed at 3-4 h; type: functional, Canis lupus familiaris, Aorta; outline: as §1
[26] = test system: Canis familiaris; experiment: Effect on renal blood flow in conscious dogs dosed at 5 mg/kg, observed at 4-5 h; type: functional, Canis lupus familiaris; outline: as §1
[27] = test system: Canis familiaris; experiment: Effect on lower arterial blood pressure in conscious dogs dosed at 5 mg/kg, observed at 0-1 h; type: functional, Canis lupus familiaris; outline: as §1
[28] = test system: Canis familiaris; experiment: Effect on renal blood flow in conscious dogs dosed at 5 mg/kg, observed at 3-4 h; type: functional, Canis lupus familiaris; outline: as §1
[29] = test system: Canis familiaris; experiment: Effect on renal blood flow in conscious dogs dosed at 5 mg/kg, observed at 0-1 h; type: functional, Canis lupus familiaris; outline: as §1
[30] = test system: Canis familiaris; experiment: Effect on heart rate in conscious dogs dosed at 5 mg/kg, observed at 2-3 h; type: functional, Canis lupus familiaris; outline: as §1
[31] = test system: Canis familiaris; experiment: Effect on lower aortic blood flow in conscious dogs dosed at 5 mg/kg, observed at 2-3 h; type: functional, Canis lupus familiaris, Aorta; outline: as §1
[32] = test system: Canis familiaris; experiment: Effect on heart rate in conscious dogs dosed at 5 mg/kg, observed at 0-1 h; type: functional, Canis lupus familiaris; outline: as §1
[33] = test system: Canis familiaris; experiment: Effect on renal plasma flow in conscious dogs dosed at 0.4 mg/kg (post-treatment); type: functional, Canis lupus familiaris; outline: as §3
[34] = test system: Canis familiaris; experiment: Effect on renal plasma flow in conscious dogs dosed at 10 mg/kg (pretreatment); type: functional, Canis lupus familiaris; outline: as §3
[35] = test system: Canis familiaris; experiment: Effect on renal plasma flow in conscious dogs dosed at 0.4 mg/kg (pretreatment); type: functional, Canis lupus familiaris; outline: as §3
[36] = test system: Canis familiaris; experiment: Effect on renal plasma flow in conscious dogs dosed at 10 mg/kg (post-treatment); type: functional, Canis lupus familiaris; outline: as §3
[37] = test system: Canis familiaris; experiment: Percent change in renal plasma flow in conscious dogs dosed at 10 mg/kg; type: functional, Canis lupus familiaris; outline: as §3
[38] = test system: Canis familiaris; experiment: Percent change in renal plasma flow in conscious dogs dosed at 0.4 mg/kg; type: functional, Canis lupus familiaris; outline: as §3
[39] = test system: Canis familiaris; experiment: Percent change in renal plasma flow in conscious dogs dosed at 0.025 mg/kg; type: functional, Canis lupus familiaris; outline: as §3
[40] = test system: Canis familiaris; experiment: Effect on renal plasma flow in conscious dogs dosed at 0.025 mg/kg (pretreatment); type: functional, Canis lupus familiaris; outline: as §3
[41] = test system: Canis familiaris; experiment: Effect on renal plasma flow in conscious dogs dosed at 0.025 mg/kg (post-treatment); type: functional, Canis lupus familiaris; outline: as §3
[42] = test system: Canis familiaris; experiment: Percent change in renal resistance in anesthetized dogs after infusion of compound at 110 nM/kg/min; type: functional, Canis lupus familiaris; outline: as §2
[43] = test system: Canis familiaris; experiment: Percent change in renal resistance in anesthetized dogs after infusion of compound at 60 nM/kg/min; type: functional, Canis lupus familiaris; details: in the assay text read “60 ng/kg/min” for “60 nM/kg/min”; outline: as §2
[44] = dose 1 mg/kg, in the assay text read “dosed at 1 mg/kg” for “dosed at 5 mg/kg”

| Compound | Mean blood pressure [1] [mmHg] | Mean LAF [6] [mL/min] | Activity [7] [mL/min] | Mean RBF [9] [mL/min] | Mean blood pressure [11] [mmHg] | Mean blood pressure [13] [mmHg] | Mean HR [14] [beats min-1] | Mean blood pressure [15] [mmHg] | Mean LAF [16] [mL/min] | Mean HR [18] [beats min-1] | Mean HR [19] [beats min-1] | Mean LAF [20] [mL/min] | Mean LAF [25] [mL/min] | Mean RBF [26] [mL/min] | Mean blood pressure [27] [mmHg] | Mean RBF [28] [mL/min] | Mean RBF [29] [mL/min] | Mean HR [30] [beats min-1] | Mean LAF [31] [mL/min] | Mean HR [32] [beats min-1] | further results |
| --- | --- | --- | --- | --- | --- | --- | --- | --- | --- | --- | --- | --- | --- | --- | --- | --- | --- | --- | --- | --- | --- |
| O=C(O)c1ccc(CCCC2SCC(=O)N2CCC2(O)CCCCC2)cc1 (stereo not drawn) | 97 | 477 | 136 | 211 | 89 | 98 | 136 | 101 | 486 | 131 | 169 | 597 | 492 | 242 | 105 | 233 | 179 | 144 | 521 | 122 | Change [2]: -13%; Activity [3]: 148 mL/min; Change [4]: 62%; Change [5]: 52%; Activity [8]: 322 mL/min; Activity [10]: 216 mL/min; Change [12]: -24%; Change [17]: 137%; Activity [21]: 142 mL/min; Change [22]: -28%; Mean RBF [23, 44]: 226 mL/min; Activity [24]: 240 mL/min |
| O=C(O)c1ccc(CCC[C@@H]2SCC(=O)N2CCC2(O)CCCCC2)cc1 | – | – | 138 | – | – | – | – | – | – | – | – | – | – | – | – | – | – | – | – | – | Activity [33]: 147 mL/min; Activity [34]: 139 mL/min; Activity [35]: 136 mL/min; Activity [36]: 151 mL/min; Activity [8]: 146 mL/min; Change [17]: 6%; Change [37]: 9%; Change [38]: 8% |
| CCCCCC(O)CCN1C(=O)CSC1CCCc1ccc(C(=O)O)cc1 (stereo not drawn) | 116 | 510 | – | 241 | 108 | 116 | 84 | 116 | 546 | 92 | 118 | 560 | 521 | 159 | 118 | 183 | 201 | 107 | 625 | 103 | Mean RBF ([23]; dose 5 mg/kg): 209 mL/min |
| CCCCCC(O)CCN1C(=O)CSC1CCCCCCC(=O)O (stereo not drawn) | 140 | 386 | – | 110 | 146 | 132 | 76 | 133 | 420 | 82 | 79 | 424 | 427 | 111 | 123 | 116 | 181 | 85 | 432 | 126 | Mean RBF ([23]; dose 5 mg/kg): 110 mL/min |
| O=C(O)c1ccc(CCC[C@H]2SCC(=O)N2CCC2(O)CCCCC2)cc1 | – | – | 143 | – | – | – | – | – | – | – | – | – | – | – | – | – | – | – | – | – | Activity [3]: 178 mL/min; Change [39]: 54%; Change [4]: 62%; Activity [8]: 292 mL/min; Activity [40]: 155 mL/min; Change [17]: 104%; Activity [41]: 239 mL/min; Activity [24]: 289 mL/min |
| O=C(O)CCCCCCC1SCC(=O)N1CCC1(O)CCCCC1 (stereo not drawn) | 92 | 388 | – | 150 | 74 | 104 | 88 | 100 | 772 | 94 | 185 | 742 | 510 | 160 | 59 | 176 | 97 | 113 | 530 | 180 | Mean RBF [23, 44]: 199 mL/min |
| CCCCC[C@H](O)/C=C/[C@H]1[C@H](O)CC(=O)[C@@H]1C/C=C\CCCC(=O)O [DINOPROSTONE] | – | – | – | – | – | – | – | – | – | – | – | – | – | – | – | – | – | – | – | – | Change [2]: -13%; Change [42]: -35%; Change [43]: -29% |
